Source: ChEMBL document CHEMBL1124528, “Tetrahydrothiadiazoloisoquinolines: synthesis and inhibition of phenylethanolamine-N-methyltransferase” (J Med Chem, 1989)

How the values were obtained:
[1] = test system: Phenylethanolamine N-methyltransferase (rabbit); test: Ability to inhibit rabbit adrenal phenylethanolamine N-methyl-transferase norepinephrine to epinephrine (E13), in vitro, at 10 e-6 M; conditions: Oryctolagus cuniculus
[2] = test system: Mus musculus; test: Maximum inactive dose that causes decrease in endogenous adrenal epinephrine/norepinephrine ratio, when administered perorally in mice
[3] = test system: Rattus norvegicus; test: Ability to inhibit [3H]epinephrine biosynthesis was determined in the adrenal medulla of rats by administering 3 mg/kg of compound orally.; assay type: functional; conditions: po
[4] = test system: Mus musculus; test: Minimum active dose that causes decrease in endogenous epinephrine/norepinephrine ratio, when administered perorally in mice; assay type: functional
How it was run: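 Mice given compound orally, b.i.d., as chronic dosing, then adrenal gland E and NE content measured to give the E/NE ratio. Minimum active dose is the lowest dose giving p < 0.05 vs control by Student's t test.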

[5] = test system: Phenylethanolamine N-methyltransferase (rabbit); test: Ability to inhibit rabbit adrenal PNMT norepinephrine to epinephrine (E13), in vitro, at 10 e-4 M compound concentration.; conditions: Oryctolagus cuniculus
[6] = test system: Phenylethanolamine N-methyltransferase (rabbit); test: Ability to inhibit rabbit adrenal PNMT norepinephrine to epinephrine (E13), in vitro, at 10 e-6 M; conditions: Oryctolagus cuniculus
[7] = test system: Mus musculus; test: Minimum active dose that causes decrease in endogenous adrenal epinephrine/norepinephrine ratio, when administered perorally in mice; assay type: functional
How it was run: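 Mice dosed orally b.i.d. (chronic administration), then adrenal E and NE content measured and the decrease in E/NE ratio determined. Minimum active dose is the lowest dose significant at p < 0.05 versus control by Student's t test.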

Row | inhibition [1] | inhibition [5] | inhibition [6] | Structure (SMILES) | other results
1 | 14% | – | – | c1ccc2c3c(ccc2c1)CCNC3 | –
2 | 0% | – | – | c1nc2c3c(ccc2[nH]1)CCNC3 | –
3 | 91% | – | – | c1cc2nnsc2c2c1CCNC2 | –
4 | – | – | – | Cl.Clc1ccc2c(c1Cl)CNCC2 | MID [2]: 2.5 mg/kg; inhibition in vivo at 3 mg/kg [3]: 50%; MAD [4]: 5 mg/kg
5 | 20% | – | – | c1cc2[nH]nnc2c2c1CCNC2 | –
6 | – | 41% | 15% | Nc1nc2ccc3c(c2s1)CNCC3 | –
7 | – | 4% | 1% | Oc1nc2c3c(ccc2[nH]1)CCNC3 | –
8 | – | 98% | 51% | Clc1cc2snnc2c2c1CCNC2 | –
9 | – | 37% | 3% | Oc1nc2c3c(ccc2s1)CCNC3 | –
10 | – | – | – | Cl.c1cc2snnc2c2c1CCNC2 | MID [2]: 6.25 mg/kg; inhibition in vivo at 3 mg/kg [3]: 87%; MAD [7]: 12.5 mg/kg
11 | 24% | – | – | c1nc2ccc3c(c2s1)CNCC3 | –
